# Measurements taken from paper PMC6912599 (European journal of medicinal chemistry, 2018).
# Read-outs that look alike come from different tables or passages of the source.
# Key:
# α1β3 GABAAR [1] = biological target: T1, α1β3 GABAAR (Homo sapiens, UniProt P14867+P28472); assay: Modulation of 2 nM [3H]muscimol binding to α1β3 GABAAR
# T1 sequence (P14867 28-456): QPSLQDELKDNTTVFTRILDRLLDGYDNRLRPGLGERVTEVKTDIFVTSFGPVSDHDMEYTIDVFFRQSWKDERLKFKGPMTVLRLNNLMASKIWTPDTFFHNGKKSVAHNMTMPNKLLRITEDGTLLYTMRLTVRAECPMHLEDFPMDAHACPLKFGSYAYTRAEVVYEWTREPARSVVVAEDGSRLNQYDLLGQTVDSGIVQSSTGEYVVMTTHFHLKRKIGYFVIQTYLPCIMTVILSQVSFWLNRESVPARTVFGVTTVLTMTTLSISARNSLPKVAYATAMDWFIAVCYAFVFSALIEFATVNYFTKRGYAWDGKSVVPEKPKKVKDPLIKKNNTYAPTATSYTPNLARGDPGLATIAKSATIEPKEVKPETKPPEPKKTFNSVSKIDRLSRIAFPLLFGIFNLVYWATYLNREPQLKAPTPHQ
# T1 sequence (P28472 26-473): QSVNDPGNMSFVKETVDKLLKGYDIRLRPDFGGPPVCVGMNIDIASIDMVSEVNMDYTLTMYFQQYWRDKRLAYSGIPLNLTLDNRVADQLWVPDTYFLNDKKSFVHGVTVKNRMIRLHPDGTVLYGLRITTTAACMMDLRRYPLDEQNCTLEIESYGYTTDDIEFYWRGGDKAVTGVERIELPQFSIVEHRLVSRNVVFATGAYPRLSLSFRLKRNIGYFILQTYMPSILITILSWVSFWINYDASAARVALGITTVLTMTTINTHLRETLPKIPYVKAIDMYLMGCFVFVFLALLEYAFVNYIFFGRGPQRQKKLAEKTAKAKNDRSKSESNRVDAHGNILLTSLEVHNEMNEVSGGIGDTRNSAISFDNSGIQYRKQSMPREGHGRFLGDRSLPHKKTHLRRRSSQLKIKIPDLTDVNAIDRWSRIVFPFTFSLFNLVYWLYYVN
# α1β3 GABAAR [2] = biological target: T1, α1β3 GABAAR; assay: Voltage clamp electrophysiology of α1β3 GABAAR expressed in Xenopus oocytes; format: cell-based
# α1Q242Wβ3γ2L receptors = α1Q242Wβ3γ2L receptors (Homo sapiens, UniProt P14867+P28472, Q269W); assay: Electrophysiology of steroid site mutant α1Q242Wβ3γ2L receptors in oocytes; format: cell-based; conditions: 10 μM steroid; EC5 GABA
# α1Q242Wβ3γ2L receptors, sequence (P14867 28-456 Q269W, one chain of several): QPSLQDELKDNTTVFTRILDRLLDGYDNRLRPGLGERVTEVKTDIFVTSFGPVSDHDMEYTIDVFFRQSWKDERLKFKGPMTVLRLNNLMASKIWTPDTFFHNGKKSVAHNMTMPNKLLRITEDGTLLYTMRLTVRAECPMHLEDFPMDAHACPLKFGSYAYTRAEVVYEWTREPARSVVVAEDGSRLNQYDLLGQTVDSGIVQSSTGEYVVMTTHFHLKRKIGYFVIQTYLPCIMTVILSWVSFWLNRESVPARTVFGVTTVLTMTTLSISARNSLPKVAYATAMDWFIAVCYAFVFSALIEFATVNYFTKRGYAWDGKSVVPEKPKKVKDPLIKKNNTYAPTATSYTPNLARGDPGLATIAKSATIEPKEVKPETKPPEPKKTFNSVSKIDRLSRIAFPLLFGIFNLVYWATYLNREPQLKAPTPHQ
# α1Q242Wβ3γ2L receptors, sequence (P18507 40-475 partner, one chain of several): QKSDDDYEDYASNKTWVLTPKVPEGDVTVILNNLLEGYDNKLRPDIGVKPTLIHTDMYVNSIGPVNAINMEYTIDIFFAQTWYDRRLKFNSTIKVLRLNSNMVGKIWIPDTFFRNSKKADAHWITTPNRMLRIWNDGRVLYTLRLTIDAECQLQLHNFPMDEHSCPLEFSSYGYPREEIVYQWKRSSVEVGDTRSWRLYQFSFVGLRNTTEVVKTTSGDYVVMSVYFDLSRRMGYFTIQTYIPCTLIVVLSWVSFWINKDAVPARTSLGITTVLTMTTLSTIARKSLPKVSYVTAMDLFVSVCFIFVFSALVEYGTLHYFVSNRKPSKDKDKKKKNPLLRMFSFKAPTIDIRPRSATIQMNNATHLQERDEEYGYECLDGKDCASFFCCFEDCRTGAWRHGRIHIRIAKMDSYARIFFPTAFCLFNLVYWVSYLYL
# Outline: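 Female Xenopus laevis stage V oocytes were injected with up to 10 ng of α1Q242W, β3 and γ2L mRNA (1:1:3) and held ≥24 h. Two-electrode voltage clamp was run at −50 mV and 20–22°C, with ND96 (pH 7.4) superfusion at 2–3 mL/min.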
# α1β3γ2L GABAAR [3] = biological target: T2, α1β3γ2L GABAAR (Homo sapiens, UniProt P14867+P28472); assay: Voltage clamp electrophysiology of α1β3γ2L GABAAR expressed in Xenopus oocytes; format: cell-based; conditions: for enhancement of EC5 GABA-activated currents: 10 μM compound; for enhancement of EC5 GABA-activated currents / potentiation of EC5 GABA-activated chloride currents (up to): EC5 GABA (4 μM); for potentiation of EC5 GABA-activated chloride currents (up to): maximum concentration tested 100 μM
# Target sequence in this assay (P18507 40-475 partner, one chain of several): as above
# α1L264Tβ3γ2L receptors = α1L264Tβ3γ2L receptors (Homo sapiens, UniProt P14867+P28472, L291T); assay: Direct activation of spontaneously gating α1L264Tβ3γ2L receptors in oocytes; format: cell-based
# α1L264Tβ3γ2L receptors, sequence (P18507 40-475, one chain of several): as the sequence (P18507 40-475 partner, one chain of several) above
# α1L264Tβ3γ2L receptors, sequence (P14867 28-456 L291T, one chain of several): as the sequence (P14867 28-456 Q269W, one chain of several) above, with W242Q, L264T counted along it
# α1β3γ2L GABAAR [4] = biological target: T2, α1β3γ2L GABAAR; assay: Modulation of 2 nM [3H]muscimol binding to α1β3γ2L GABAAR
# Target sequence in this assay (P18507 40-475, one chain of several, further chain): as the sequence (P18507 40-475 partner, one chain of several) above
# tadpoles [5] = assay: Loss of righting reflexes; format: in vivo, tadpole
# α1β3 GABAAR [6] = biological target: T1, α1β3 GABAAR; assay: Inhibition of [3H]21-pTFDBzox-AP photolabeling of purified α1β3 GABAAR; format: binding; conditions: for inhibition of photolabeling at high concentrations: same extent as 30 μM allopregnanolone
# α1β3γ2 GABAAR = α1β3γ2 GABAAR (Homo sapiens, UniProt P14867+P28472); assay: Inhibition of [3H]21-pTFDBzox-AP photolabeling of purified α1β3γ2 GABAAR; format: binding; conditions: 30 μM; 0.8 μM [3H]21-pTFDBzox-AP
# α1β3γ2 GABAAR, sequence (P18507 40-475 partner, one chain of several): as above
# tadpoles [7] = conditions: read-out: published anesthetic EC50s; tadpole LoRR; cited from earlier work
compound,measurement,setting,value
21-[4-(3-(Trifluoromethyl)-3H-diazirin-3-yl)benzoxy]allopregnanolone [21-pTFDBzox-AP],Hill coefficient nH of [3H]muscimol binding enhancement,α1β3 GABAAR [1]; detergent/lipid micelles,1.45 ± 0.51
same,maximal enhancement of [3H]muscimol binding,α1β3 GABAAR [1]; detergent/lipid micelles,172 ± 6%
same,Hill coefficient nH of [3H]muscimol binding enhancement,α1β3 GABAAR [1]; membranes,1.71 ± 0.10
same,maximal enhancement of [3H]muscimol binding,α1β3 GABAAR [1]; membranes,271 ± 7%
same,enhancement of EC10 GABA-activated currents,"α1β3 GABAAR [2]; 10 μM compound, EC10 GABA (1 μM)",2.1± 0.4 fold
same,fitted maximal enhancement ratio,"α1β3 GABAAR [2]; EC10 GABA, Hill slope constrained to 1.7",2.1 ± 0.4
same,positive modulation in α1Q242W mutant receptors,α1Q242Wβ3γ2L receptors,eliminated positive modulation
same,effect on GABA EC50,α1β3γ2L GABAAR [3]; 5 μM,did not reduce the GABA EC50
same,enhancement of EC5 GABA-activated currents,α1β3γ2L GABAAR [3],2.6 ± 0.3 fold
same,fitted maximal enhancement ratio,"α1β3γ2L GABAAR [3]; EC5 GABA, Hill slope constrained to 1.7",2.6 ± 0.3
same,current elicited as % of the maximal GABA response,"α1L264Tβ3γ2L receptors; 2 μM, no GABA",approximately 21%
same,direct increase of inward current in the absence of GABA,"α1L264Tβ3γ2L receptors; 2 μM, no GABA",about 50%
same,Hill coefficient nH of [3H]muscimol binding enhancement,α1β3γ2L GABAAR [4]; detergent/lipid micelles,1.15 ± 0.36
same,maximal enhancement of [3H]muscimol binding,α1β3γ2L GABAAR [4]; detergent/lipid micelles,135 ± 1%
same,Hill coefficient nH of [3H]muscimol binding enhancement,α1β3γ2L GABAAR [4]; membranes,1.09 ± 0.22
same,maximal enhancement of [3H]muscimol binding,α1β3γ2L GABAAR [4]; membranes,199 ± 30%
same,antagonism of alphaxalone's anesthetic action,tadpoles [5]; 2.5 or 10 μM 21-pTFDBzox-AP,no significant antagonism
same,Loss of righting reflexes (LoRR),"tadpoles [5]; tadpoles exposed to 1, 2, 3 and 10 μM",No LoRR
"CC(=O)[C@H]1CC[C@H]2[C@@H]3CC4(N=N4)[C@H]4C[C@H](O)CC[C@]4(C)[C@H]3C(=O)C[C@]12C [6-azi-OAP, 6-Azi-3α-hydroxy-5α-pregnane-11,20-dione]",effect on GABA dose-response curves compared with α1β3γ2L,"α1β3 GABAAR [2]; 15 μM, not shown",similar
same,decrease of GABA EC50,α1β3γ2L GABAAR [3]; 15 μM 6-azi-OAP,approximately 3 fold
same,potentiation of EC5 GABA-activated chloride currents (up to),α1β3γ2L GABAAR [3],10.1 ± 0.67 fold
same,Hill coefficient nH of [3H]muscimol binding enhancement,α1β3γ2L GABAAR [4]; α1β3γ2 GABAARs,1.3 ± 0.15
same,efficacy of modulation of [3H]muscimol binding,α1β3γ2L GABAAR [4]; α1β3γ2 GABAARs,330 ± 9%
"CC(=O)[C@H]1CC[C@H]2[C@@H]3CC4(N=N4)[C@@H]4C[C@H](O)CC[C@]4(C)[C@H]3C(=O)C[C@]12C [6-azi-OP, 6-Azi-3α-hydroxy-5β-pregnane-11,20-dione]",potentiation of EC5 GABA-activated chloride currents (up to),α1β3γ2L GABAAR [3],8.0 ± 1.4 fold
same,Hill coefficient nH of [3H]muscimol binding enhancement,α1β3γ2L GABAAR [4]; α1β3γ2 GABAARs,1.6 ± 0.1
same,efficacy of modulation of [3H]muscimol binding,α1β3γ2L GABAAR [4]; α1β3γ2 GABAARs,241 ± 3%
C=CC[C@@]1(c2cccc(C3(C(F)(F)F)N=N3)c2)C(=O)NC(=O)N(C)C1=O [R-mTFD-MPAB],inhibition of photolabeling,α1β3 GABAAR [6]; 60 μM,no inhibition
"C[C@]12CC[C@@H](O)C[C@@H]1CC[C@@H]1[C@@H]2CC[C@]2(C)[C@@H](C(=O)CO)CC[C@@H]12 [THDOC, 5α-pregnan-3α, 21-diol-20-one, reference compound]",inhibition of photolabeling at high concentrations,α1β3 GABAAR [6],60%
same,positive modulation in α1Q242W mutant receptors,α1Q242Wβ3γ2L receptors,eliminated positive modulation
same,enhancement of EC5 GABA-activated currents,α1β3γ2L GABAAR [3],16 ± 2.1 fold
"CC(=O)[C@H]1CC[C@H]2[C@@H]3CC[C@H]4C[C@H](O)CC[C@]4(C)[C@H]3CC[C@]12C [allopregnanolone, 5α-pregnan-3α-ol-20-one]",reduction of β subunit photolabeling,α1β3γ2 GABAAR,70%
same,reduction of β subunit photolabeling,"α1β3 GABAAR [6]; 30 μM, 0.8 μM [3H]21-pTFDBzox-AP",60%
"CC(=O)[C@H]1CC[C@H]2[C@@H]3CC[C@H]4C[C@H](O)CC[C@]4(C)[C@H]3C(=O)C[C@]12C [alphaxalone, 5α-pregnan-3α-ol-11,20-dione, reference compound]",EC50,tadpoles [7],1000 to 2000 nM
same,EC50,"tadpoles [5]; read-out: anesthetic EC50 (LoRR), alphaxalone alone, 60 minutes equilibration",1400 ± 300 nM
same,EC50,"tadpoles [5]; read-out: anesthetic EC50 of alphaxalone, in constant presence of […] 21-pTFDBzox-AP",920 ± 300 nM
CCOC(=O)c1cncn1[C@H](C)c1ccccc1 [etomidate],inhibition of photolabeling,α1β3 GABAAR [6]; 1 mM,no inhibition
"CC(=O)[C@H]1CC[C@H]2[C@@H]3CC[C@@H]4C[C@H](O)CC[C@]4(C)[C@H]3CC[C@]12C [pregnanolone, 5β-pregnan-3α-ol-20-one]",IC50,α1β3 GABAAR [6],700 nM
same,inhibition of photolabeling at high concentrations,α1β3 GABAAR [6],60%
Picrotoxin [reference compound],outward currents as % of maximal GABA-induced inward currents,α1L264Tβ3γ2L receptors; 2 mM,about 40%
pregnenolone sulfate,inhibition of photolabeling,α1β3 GABAAR [6]; 100 μM,no inhibition
